In ChEMBL document CHEMBL5724801, “EUbOPEN Chemogenomics Library - Multiplex” (2024):
Several values for one entry are separate records, joined by “and”; a condition that tells them apart may be missing. Identical values can stand only once.

Test system: HEK-293T
Assay: Multiplex assay against HEK293T
Type: toxicity, cell-based
Details: human, 12 h, 1 µM, compound concentration 1 uM
Outline: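 With compound added, live cells were imaged on a CQ1 microscope at 37°C and 5% CO2; staining with Hoechst33342, BioTracker Green Microtubule Cytoskeleton Dye, MitoTracker Red and Annexin V Alexa Fluor 680 had been done at seeding. The CellPathfinder machine-learning gating scheme split cells into Hoechst high-intensity objects or normal cells, normal cells into healthy, pyknosed or fragmented nuclei, and pyknosed cells into mitotic or apoptotic. The tubulin, mitochondrial-mass and membrane-permeability phenotypes are per cents of healthy-nucleus cells.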

SMILES	Population Apoptotic (%)	Population Fragmented Nuclei (%)	Population Hoechst High Intensity Objects (%)	Population Membrane Permeable-Phenotype (%)	Population Mitochondria Different-Phenotype (%)	Population Mitotic Cells (%)	Population Normal (%)	Population Pyknosed Nuclei (%)	Total Cell Count	Population Healthy Nuclei (%)
O=C1NCc2ccc3c(-c4cccc(Cl)c4)c[nH]c3c21	9.74% and 10.57%	0.72% and 0.69%	0.36% and 0%	0%	41.8% and 23.81%	90.26% and 89.43%	99.64% and 100%	55.4% and 84.83%	279 and 145	
CCCCCCNC(=O)Nc1ccc(S(=O)(=O)Nc2ccc(CCNC[C@H](O)COc3ccc(O)cc3)cc2)cc1 [L-755507]	35% and 31%	8% and 6%	7%	0%	39% and 64%	64% and 68%	92%	7% and 10%	494 and 403	84% and 83%

Same assay, conditions: human, 12 h, 1 µM, compound concentration 1 uM

SMILES	Population Tubulin-Different-Phenotype (%)
CCCCCCNC(=O)Nc1ccc(S(=O)(=O)Nc2ccc(CCNC[C@H](O)COc3ccc(O)cc3)cc2)cc1 [L-755507]	28% and 32%

Same assay, conditions: human, 12 h, 10 µM, compound concentration 10 uM

SMILES	Population Apoptotic (%)	Population Fragmented Nuclei (%)	Population Healthy Nuclei (%)	Population Hoechst High Intensity Objects (%)	Population Membrane Permeable-Phenotype (%)	Population Mitotic Cells (%)	Population Normal (%)	Population Pyknosed Nuclei (%)	Population Tubulin-Different-Phenotype (%)	Total Cell Count
O=C1NCc2ccc3c(-c4cccc(Cl)c4)c[nH]c3c21	21.19% and 16.81%	1.88% and 2.24%	27.23% and 13.43%	0.47% and 4.29%	0%	78.81% and 83.19%	99.53% and 95.71%	70.89% and 84.33%	5.17% and 11.11%	214 and 140
CCCCCCNC(=O)Nc1ccc(S(=O)(=O)Nc2ccc(CCNC[C@H](O)COc3ccc(O)cc3)cc2)cc1 [L-755507]	58% and 71%	10% and 8%	74% and 79%	17% and 7%	0%	41% and 28%	82% and 92%	14% and 11%	68% and 61%	384 and 341

Same assay, conditions: human, 12 h, 10 µM, compound concentration 10 uM

SMILES	Population Mitochondria Different-Phenotype (%)
CCCCCCNC(=O)Nc1ccc(S(=O)(=O)Nc2ccc(CCNC[C@H](O)COc3ccc(O)cc3)cc2)cc1 [L-755507]	69% and 87%

Same assay, conditions: human, 24 h, 1 µM, compound concentration 1 uM

SMILES	Population Apoptotic (%)	Population Fragmented Nuclei (%)	Population Healthy Nuclei (%)	Population Hoechst High Intensity Objects (%)	Population Membrane Permeable-Phenotype (%)	Population Mitotic Cells (%)	Population Normal (%)	Population Pyknosed Nuclei (%)	Population Tubulin-Different-Phenotype (%)	Total Cell Count
O=C1NCc2ccc3c(-c4cccc(Cl)c4)c[nH]c3c21	26.79% and 11.65%	3.63% and 0.67%	59.41% and 30.2%	0%	0%	73.21% and 88.35%	100%	36.96% and 69.13%	7.78% and 8.89%	303 and 149
CCCCCCNC(=O)Nc1ccc(S(=O)(=O)Nc2ccc(CCNC[C@H](O)COc3ccc(O)cc3)cc2)cc1 [L-755507]	19% and 30%	9% and 11%	80%	5% and 4%	0%	80% and 70%	94% and 95%	9% and 7%	20% and 22%	634 and 547

Same assay, conditions: human, 24 h, 1 µM, compound concentration 1 uM

SMILES	Population Mitochondria Different-Phenotype (%)
CCCCCCNC(=O)Nc1ccc(S(=O)(=O)Nc2ccc(CCNC[C@H](O)COc3ccc(O)cc3)cc2)cc1 [L-755507]	20% and 42%

Same assay, conditions: human, 24 h, 10 µM, compound concentration 10 uM

SMILES	Population Apoptotic (%)	Population Fragmented Nuclei (%)	Population Healthy Nuclei (%)	Population Hoechst High Intensity Objects (%)	Population Membrane Permeable-Phenotype (%)	Population Mitochondria Different-Phenotype (%)	Population Mitotic Cells (%)	Population Normal (%)	Population Pyknosed Nuclei (%)	Population Tubulin-Different-Phenotype (%)
O=C1NCc2ccc3c(-c4cccc(Cl)c4)c[nH]c3c21	31.52% and 52.43%	1.99% and 3.12%	24.7% and 16.41%	0% and 3.76%	0% and 4.76%	56.45% and 23.81%	68.48% and 47.57%	100% and 96.24%	73.31% and 80.47%	1.61% and 0%
CCCCCCNC(=O)Nc1ccc(S(=O)(=O)Nc2ccc(CCNC[C@H](O)COc3ccc(O)cc3)cc2)cc1 [L-755507]	26% and 48%	8% and 7%	80% and 83%	14% and 9%	0%	59% and 68%	73% and 51%	85% and 90%	11% and 9%	42% and 51%

Same assay, conditions: human, 24 h, 10 µM, compound concentration 10 uM

SMILES	Total Cell Count
O=C1NCc2ccc3c(-c4cccc(Cl)c4)c[nH]c3c21	251 and 133
CCCCCCNC(=O)Nc1ccc(S(=O)(=O)Nc2ccc(CCNC[C@H](O)COc3ccc(O)cc3)cc2)cc1 [L-755507]	461 and 402

Same assay, conditions: human, 48 h, 1 µM, compound concentration 1 uM

SMILES	Population Apoptotic (%)	Population Fragmented Nuclei (%)	Population Healthy Nuclei (%)	Population Hoechst High Intensity Objects (%)	Population Membrane Permeable-Phenotype (%)	Population Mitotic Cells (%)	Population Normal (%)	Population Pyknosed Nuclei (%)	Total Cell Count	Population Mitochondria Different-Phenotype (%)
O=C1NCc2ccc3c(-c4cccc(Cl)c4)c[nH]c3c21	20.62% and 21.52%	3.28% and 0.63%	72.22% and 49.69%	0.5% and 0%	0.35% and 0%	79.38% and 78.48%	99.5% and 100%	24.49% and 49.69%	398 and 159	
CCCCCCNC(=O)Nc1ccc(S(=O)(=O)Nc2ccc(CCNC[C@H](O)COc3ccc(O)cc3)cc2)cc1 [L-755507]	10% and 15%	12% and 13%	81% and 80%	3% and 5%	2%	89% and 84%	96% and 94%	6%	1052 and 775	16% and 24%

Same assay, conditions: human, 48 h, 1 µM, compound concentration 1 uM

SMILES	Population Tubulin-Different-Phenotype (%)
CCCCCCNC(=O)Nc1ccc(S(=O)(=O)Nc2ccc(CCNC[C@H](O)COc3ccc(O)cc3)cc2)cc1 [L-755507]	15% and 20%

Same assay, conditions: human, 48 h, 10 µM, compound concentration 10 uM

SMILES	Population Apoptotic (%)	Population Fragmented Nuclei (%)	Population Hoechst High Intensity Objects (%)	Population Membrane Permeable-Phenotype (%)	Population Mitochondria Different-Phenotype (%)	Population Mitotic Cells (%)	Population Normal (%)	Population Pyknosed Nuclei (%)	Total Cell Count	Population Healthy Nuclei (%)
O=C1NCc2ccc3c(-c4cccc(Cl)c4)c[nH]c3c21	54.1% and 46.85%	4.95% and 2.36%	0.45% and 0.78%	0%	83.15% and 38.46%	45.9% and 53.15%	99.55% and 99.22%	54.95% and 87.4%	223 and 128	
CCCCCCNC(=O)Nc1ccc(S(=O)(=O)Nc2ccc(CCNC[C@H](O)COc3ccc(O)cc3)cc2)cc1 [L-755507]	46% and 65%	15% and 13%	11% and 8%	1% and 0%	36% and 47%	53% and 34%	88% and 91%	9% and 5%	598 and 596	75% and 80%

Same assay, conditions: human, 48 h, 10 µM, compound concentration 10 uM

SMILES	Population Tubulin-Different-Phenotype (%)
CCCCCCNC(=O)Nc1ccc(S(=O)(=O)Nc2ccc(CCNC[C@H](O)COc3ccc(O)cc3)cc2)cc1 [L-755507]	32% and 39%
